85 compounds from PubChem BioAssay AID624466 (The Scripps Research Institute Molecular Screening Center, 2012) can be followed below.

Hit rate of the full screen: of about 360,000 compounds, about 5,400 (1.5%) were called active. This is one part of a sample in which actives are shown more often than they occur. Values without a mark were called inactive.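 The calls were made as follows: active = inhibition above a per-plate cutoff, the mean inhibition of test compounds on that plate plus 3 SD (cut at about 49% in these data); inactive = the rest.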

Usually inhibition stands for the relative decrease from the control value, in per cent.

Sequence of Trace amine-associated receptor 1 (Homo sapiens) (Q96RJ0 whole entry, looked up): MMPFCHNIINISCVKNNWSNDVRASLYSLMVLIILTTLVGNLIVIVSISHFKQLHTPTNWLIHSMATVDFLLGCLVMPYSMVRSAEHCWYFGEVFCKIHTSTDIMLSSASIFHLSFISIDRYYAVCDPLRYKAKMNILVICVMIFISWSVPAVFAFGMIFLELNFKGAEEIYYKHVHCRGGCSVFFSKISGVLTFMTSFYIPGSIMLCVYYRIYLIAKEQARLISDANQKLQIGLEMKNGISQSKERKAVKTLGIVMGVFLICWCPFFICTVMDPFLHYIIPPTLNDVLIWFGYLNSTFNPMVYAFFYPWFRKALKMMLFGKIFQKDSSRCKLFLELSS

The assay has as its target Trace amine-associated receptor 1 (Homo sapiens) (UniProt Q96RJ0). As to the kind of experiment: human TAAR1 antagonists, primary screen, Fluo-8 calcium fluorescence, CHO RD-HGA16 cells (AID 624466).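 Also: 0% = DMSO plus EC80 beta-PEA response and 100% = DMSO alone without agonist.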 As to conditions: CHO RD-HGA16 TAAR1, Fluo-8 calcium fluorescence, antagonist; at 3 µM; stronger effect = higher value. In outline: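 test system = CHO RD-HGA16 cells bearing hTAAR1 | replication = singlicate | controls = DMSO-only wells and EC80 β-PEA-stimulated wells | reagent = EC80 β-phenethylamine stimulus | read-out basis = percent inhibition of PEA-evoked calcium signal, max/basal emission ratio | schedule = seeding 17-24 h prior, 75-min 37 °C, 30-min RT dye loading | signal = kinetic Fluo-8 calcium fluorescence measurement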
For the compound `CCCCCCCCN1C(=O)[C@H](CC(=O)NCC23CC4CC(CC(C4)C2)C3)C[C@@]2(C(=O)OC)CCCCC=C12`, the inhibition is -15.3%.
As for `C=CCNC(=S)N1CCc2[nH]c3ccccc3c2C1`, the figure is -0.9%.
As for `CCCC(C)NC(=O)C1CCN(C(=O)C2CC(=O)N(c3ccc(C)cc3)C2)CC1` (stereo not given), the figure is 3.73%.
Next, `COc1ccc(NC(=O)c2cc(-c3ccc(C)o3)nc3ccccc23)cc1`: 57.4% (active); `COc1ccc(NC(=O)C(c2ccncc2)n2c(=O)c(-c3cc4ccccc4[nH]3)nc3ccccc32)cc1` (stereo not given): -5.75%; `CN1C(=O)C(Br)(Br)CC1c1cccnc1` (stereo not given): -9.8%.
With `N#Cc1cccc(NC(=O)COC(=O)c2ccccc2C(=O)c2ccc(Cl)c([N+](=O)[O-])c2)c1`, the inhibition was 71.8% (active).
Regarding `COC(=O)C1(C(=O)OC)C[C@H](c2ccccc2)N(Cc2ccccc2OC)[C@@H]1c1ccccc1`, the inhibition was -23.2%.
As for `O=C(CSc1nc(-c2ccco2)cc(C(F)(F)F)n1)N1CCc2ccccc2C1`, the figure is -4.26%; as for `Cc1nc(SCC(=O)c2ccccc2)c([N+](=O)[O-])[nH]1`, 8.14%.
As for `CCCCCc1c(-c2cccc(Br)c2)ncn1CCc1ccccc1OC`, the figure is 43.2%; as for `C=CCC[C@H](CCCCC)OC(=O)/C=C/[C@H](O)[C@@H](O)C[C@@H](O)CC=C`, -19.3%; as for `CCCCC(O)C1=C[N+](=O)CC=C1` (stereo not given), 0.52%.
Consider `O=C(CCc1ccccc1)Nc1cccc(-c2nnc(-c3ccco3)o2)c1`, for which the inhibition was 56.8% (active).
Turning to `O=C(NCc1ccccc1)[C@@H]1CCCN1C(=O)[C@H]1CCCN1C(=O)c1cccc(Cl)c1`, the inhibition is -3.29%.
Regarding `COc1ccccc1C(=O)Nc1ccc(C)c(S(=O)(=O)N2CCCCC2)c1`, the inhibition is 35.1%.
As for `Cc1ccc(C)c(S(=O)(=O)N2CCN(CC(=O)Nc3ccc([N+](=O)[O-])cc3)CC2)c1`, the figure is 28.5%; as for `Nc1nc(CC(=O)CSc2ccc(Cl)cc2)nc(Nc2ccc(F)cc2)n1`, -2.27%.
In the case of `O=C(COC(=O)Cc1ccccc1F)NCCc1ccccc1`, the inhibition is 72.9% (active).
As for `CC1(C(=O)Nc2ccc3c(c2)OCCO3)CSCC(=O)N1CCOc1ccccc1` (stereo not given), the figure is -7.49%; as for `Cc1ccc(-c2nc3c(C)cc(Br)cn3c2Cc2ccccc2)cc1`, -21.5%.
Regarding `COCCn1c(=NC(=O)c2ccccc2[N+](=O)[O-])sc2cc(S(C)(=O)=O)ccc21`, the inhibition is -0.74%.
As for `CCOc1ccc(C(=O)NC(=S)Nc2ccc(NC(=O)C(C)C)cc2)cc1[N+](=O)[O-]`, the figure is 38.4%.
`CCOC(=O)C1=C(C(=O)OCC)C2N(Cc3ccc(C#N)cc3)c3ccccc3[C@@]23C[C@@H](C(=O)OC)N(S(=O)(=O)c2ccc(F)cc2)C3=N1` (stereo not given in full): the inhibition was -16.3%.
For the compound `CCCCn1nc(C(=O)Nc2ccc(S(=O)(=O)Nc3ncccn3)cc2)c2ccccc2c1=O`, the inhibition was -40.3%.
With `C=CCn1c(=O)c2ccccc2n2c(SCC(=O)N3CCCc4ccccc43)nnc12`, the inhibition is 5.64%.
Next, `CCN=C1SC(CC(=O)Nc2ccc(C)cc2)C(=O)N1CC` (stereo not given): 57.5% (active); `CC(=O)N1CCN(Cc2cc(=O)oc3cc(C)ccc23)CC1`: -3.73%.
On to `COc1ccccc1CC1(C)C(=O)Nc2ccc(OC(F)(F)F)cc21` (stereo not given), for which the inhibition is -12.2%.
Next, `Cc1cc(OCCCCOc2ccc(C#N)cc2)ccc1[N+](=O)[O-]`: 51.1% (active); `CCCNC(=O)c1cc2c(c(-c3cccc(-c4ccc(C#N)cc4)c3)n1)[C@@H](CCO)N(C(=O)CC)C2`: -3.02%.
Consider `CN[C@H]1C[C@H]2c3cc(Oc4ccccc4C)ccc3CCN2C(=O)[C@H]1[C@H](C)O`, for which the inhibition was 0.22%.
Consider `COC1(C2=NCCN2)COc2ccccc2O1` (stereo not given), for which the inhibition is -15.3%.
With `COc1ccc(CCNc2ncnc3nc[nH]c23)cc1OC`, the inhibition is 42.1%.
With `COC(=O)c1ccc(Oc2nc(Nc3ccc(F)cc3)nc(N3CCCC3)n2)cc1`, the inhibition is -16.1%.
As for `O=C(NNC(=S)NCc1ccccc1)c1ccc(OC(F)F)cc1`, the figure is -12.5%; as for `CCOc1ccc(OCc2ccc(C(=O)Nc3cccc(C)n3)o2)cc1`, 16.1%.
As to `Clc1ccc2nc(-c3ccccc3)nc(C(Cl)Cl)c2c1`, the inhibition was 2.4%.
As for `Cc1cc(N2CCN(C(=O)OC(C)(C)C)C[C@H]2C)ccc1N1CCN(Cc2ccccc2)[C@H](C)C1`, the inhibition was 8.39%.
Next, `S=C(Nc1cccc(Br)c1)N1CCn2cccc2C1c1cccnc1` (stereo not given): -5.72%; `Nc1ncnc2c1ncn2[C@@H]1O[C@H](C(=O)N[C@@H](CCc2ccccc2)C(=O)NCC(=O)N2CCOCC2)[C@@H](O)[C@H]1O`: 8.4%; `O=C1/C(=C\c2ccc([N+](=O)[O-])cc2)CS(=O)(=O)C/C1=C/c1ccc([N+](=O)[O-])cc1`: 36.7%.
As to `CCCCC[C@H](C)N1C[C@@H](COCc2ccccc2)Oc2cc(N3CCC[C@@H]3CO)ccc2S1(=O)=O`, the inhibition was -12.8%.
`CCC(C(=O)OCC(=O)Nc1ccc(C(=O)Nc2ccc(OC)cc2)cc1)c1ccccc1` (stereo not given): the inhibition is 65.6% (active).
Regarding `O=C(c1ccc(O)cc1)c1ccc(C(=O)O)c(C(=O)O)c1`, the inhibition was 17.8%.
Take `Cc1c(NS(=O)(=O)c2cccc(C(=O)Nc3ccc(SC(F)F)cc3)c2)c(=O)n(-c2ccccc2)n1C`: the inhibition is 51.8% (active).
Consider `Cc1cc(C)nc(SC2CCCCC2NS(=O)(=O)c2ccc(Cl)cc2)n1` (stereo not given), for which the inhibition was -8.5%.
Next, `CC(=O)Nc1cccc(OCC(=O)/C=C2\N(C)c3ccccc3C2(C)C)c1`: 32.4%; `O=C(COC(=O)CCc1nc2ccccc2c(=O)[nH]1)Nc1ccc(N2CCOCC2)cc1`: 0.61%.
As to `CC(=O)C12CC(C)=C(C)CC1CC1C3CCC4=CC(=O)CCC4(C)C3CCC12C` (stereo not given), the inhibition was -34.7%.
As for `CN(C)c1ccc(/C=C2\NC(=S)N(Cc3ccccc3)C2=O)cc1`, the inhibition is 74.3% (active).
Regarding `COc1ccc(NC(=O)CN(C)C(=O)c2cc(C)oc2C)cc1`, the inhibition was -28%.
As for `O=C(O)CSCc1ccc(C(=O)O)o1`, the inhibition was 8.93%.
With `CC1(C)C(=O)Nc2ccccc2N1C(=O)COC(=O)Cn1cnc2ccccc2c1=O`, the inhibition is 12.5%.
For `OC(COc1ccccc1)CN1CCN(c2cccc(Cl)c2)CC1` (stereo not given), the inhibition is -33.9%.
For the compound `COc1ccc(Cl)cc1NC(=O)CCS(=O)(=O)c1cc2c(cc1C)NC(=O)CO2`, the inhibition is 63.3% (active).
As for `O=S1(=O)CC(N2CCN(CCO)CC2)CN1Cc1cn(Cc2ccc(Cl)cc2)nn1` (stereo not given), the inhibition is -8.26%.
With `Cc1cc(Nc2ccc(Br)cc2F)n2ncnc2n1`, the inhibition is -22.8%.
Next, `CCN(CCCNC(=O)c1ccc2c(c1)NC(=O)CN2C)c1cccc(C)c1`: -2.86%.
`COC(=O)C1=C(C)N(Cc2ccccc2C(F)(F)F)C(=NCC2CC2)NC1c1cccc(Cl)c1` (stereo not given): the inhibition was 1.62%.
Turning to `COC(=O)[C@]12CCCCC=C1N(Cc1ccc3c(c1)OCO3)C(=O)[C@H](CC(=O)N1CCOCC1)C2`, the inhibition was 2.33%.
As for `CCOc1ccc(N2CC(C(=O)NCc3ccccn3)CC2=O)cc1` (stereo not given), the figure is -11.4%; as for `COc1ccc(NC(=O)c2oc3ccc(S(=O)(=O)N4CCOCC4)cc3c2C)cc1`, 57.4% (active); as for `COc1ccc(CN(C)C(=O)c2cc(-c3ccc(C)cc3C)nc3ccccc23)c(OC)c1OC`, 72.6% (active).
As to `CC1(C(=O)NCc2ccccc2)CN(S(C)(=O)=O)CC(=O)N1CC(F)(F)F` (stereo not given), the inhibition is -8.96%.
For `CCCCCCCCN1C(=O)[C@@H](CC(=O)NCc2ccc(C)o2)C[C@@]2(C(=O)OC)C1=C[C@H](C(C)(C)C)O[C@@H]2C`, the inhibition is -36.1%.
On to `C[C@H](O)[C@@H]1CN2CCc3ccc(-c4ccc5c(c4)OCO5)cc3[C@@H]2C[C@@H]1N(C)C(=O)C1CCCCC1`, for which the inhibition is -24.1%.
As to `CSCCC(C(=O)NC(C)(C)C)n1c(-c2ccccc2)nc2ccccc21` (stereo not given), the inhibition is -24.9%.
Next, `NC(=O)c1oc2ccccc2c1NC(=O)Cc1ccccc1`: 7.4%.
`COc1ccc(C(=O)NC(=S)NNC(=O)CCc2ccccc2)cc1`: the inhibition was 66.2% (active).
As for `CCOC(=O)C1=CN(Cc2ccc(Br)cc2)S(=O)(=O)NC1C` (stereo not given), the figure is 49.1% (active); as for `O=C(Cc1c[nH]c2ccccc12)N/N=C/c1cccc(F)c1`, 15.8%; as for `CC(=O)Oc1ccc(Cn2c(C)c(C(=O)NCc3ccc(C#N)cc3)sc2=O)cc1`, 85.1% (active).
Turning to `CCCCNC(=O)Nc1c(C)cc(SC#N)cc1C`, the inhibition is 7.39%.
Regarding `O=C(NCc1ccccc1)[C@@H]1CCCN1C(=O)[C@@H](NS(=O)(=O)c1ccc(F)cc1F)C1CCCCC1`, the inhibition was 7.07%.
Next, `O=[N+]([O-])c1ccc(N=NNc2ccc([N+](=O)[O-])cc2)cc1`: -6.71%.
Turning to `COC(=O)c1ccc2nc(-c3ccccc3)c(Cc3ccc(OC)cc3C)n2c1`, the inhibition was 3.43%.
Consider `O=C(Nc1cccc(S(=O)(=O)N2CCCCC2)c1)c1cncc(Br)c1`, for which the inhibition was 28.2%.
Next, `COc1ccc(S(=O)(=O)N(CC(=O)N/N=C/c2ccc(C(=O)O)cc2)Cc2ccccc2)cc1OC`: -28.3%.
For the compound `CCC(C)c1ccc(NC(=O)COC(=O)C2CCCC2)cc1` (stereo not given), the inhibition was 5.25%.
Consider `COc1ccc(-c2cc(C(=O)N(C)Cc3ccc(OC)c(OC)c3OC)c3ccccc3n2)cc1OC`, for which the inhibition was 78.5% (active).
`CC1CCCCN1C(=S)NCc1ccccc1` (stereo not given): the inhibition was -12.2%.
As for `CCOC(=O)C1C(c2ccc(O)cc2)NC(=O)NC1(O)C(F)(F)F` (stereo not given), the inhibition was -14.2%.
As for `CN1C(=O)CN2CCc3ccccc3C2c2cc(Cl)ccc21` (stereo not given), the figure is -4.12%.
As for `O=C(O)C1C2C=CC(O2)C1C(=O)NCCc1cccc(Cl)c1` (stereo not given), the figure is 70.5% (active).
